Experiments:
Cytochrome P450 3A4 = Cytochrome P450 3A4 (Homo sapiens, UniProt P08684); experiment: Inhibition of CYP3A4 (unknown origin); format: ADME
[1] = biological target: T1, Hepatocyte growth factor receptor (Homo sapiens, UniProt P08581); experiment: Inhibition of HGF-stimulated c-Met autophosphorylation in serum starved human PC3 cells pre-incubated for 1 hr followed by human recombinant HGF stimulation for 10 mins by quantitative electrochemiluminescence immunoassay; format: cell-based, PC-3
Outline: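 Serum-starved PC-3 cells (plated in high-glucose DMEM/10% FBS, then 16 h in low-glucose DMEM with 0.1% BSA) were treated with a 10-point inhibitor dilution for 1 h at 37 °C. Cells were then stimulated with 200 ng/mL recombinant human HGF for 10 min and lysed. Phospho-c-Met was captured with biotinylated anti-c-Met and 4G10 by electrochemiluminescence. IC50, n ≥ 2.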

[2] = AUC (0 to infinity) in Sprague-Dawley rat at 2 mg/kg, po; format: ADME, organism-based; parameters: time infinity, dose 2 mg/kg, route oral; details: plasma
Outline: (§1)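 Male Sprague-Dawley rats given 2.0 mg/kg orally in 2% (w/v) hydroxypropylmethylcellulose, 1% (w/v) Tween 80 in water, pH 2.2 (adjusted with HCl or MSA). Some inhibitors instead used 10% (v/v) dimethylacetamide in the same vehicle.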

Liver microsome [3] = experiment: Stability in rat liver microsomes assessed as compound turnover rate; format: ADME
[4] = biological target: T1, Hepatocyte growth factor receptor; experiment: Inhibition of recombinant c-Met kinase domain (unknown origin) incubated for 30 mins using gastrin peptide substrate by HTRF assay
Cytochrome P450 2D6 = Cytochrome P450 2D6 (Homo sapiens, UniProt P10635); experiment: Inhibition of CYP2D6 (unknown origin); format: ADME
Liver microsome [5] = experiment: Stability in human liver microsomes assessed as compound turnover rate; format: ADME
Liver microsome [6] = experiment: Drug metabolism in rat liver microsomes assessed as metabolite M3 formation in presence of NADPH by LC-MS/MS method; format: ADME
Outline: (§2)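 Compound incubated with NADPH in mouse, rat, dog, monkey or human liver microsomes. Metabolites were identified by accurate mass spectrometry and MS/MS, and selected ion chromatograms were used to build metabolite profiles.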

Liver microsome [7] = experiment: Drug metabolism in rat liver microsomes assessed as formation of (S)-2-(8-fluoro-6-(3-methylisoxazol-5-yl)-[1,2,4]triazolo[4,3-a]pyridin-3-yl)-2-(3-methoxyquinolin-6-yl)ethanol in presence of NADPH by LC-MS/MS method; format: ADME; outline: as §2
[8] = Oral bioavailability in Sprague-Dawley rat at 2 mg/kg; format: ADME, organism-based; details: in vivo; outline: as §1
[9] = Drug metabolism in mouse liver microsomes assessed as formation of (S)-(5-(8-fluoro-3-(1-(3-methoxyquinolin-6-yl)ethyl)-[1,2,4]triazolo[4,3-a]pyridin-6-yl)isoxazol-3-yl)methanol in presence of NADPH by LC-MS/MS method; format: ADME; outline: as §2
Liver microsome [10] = experiment: Drug metabolism in dog liver microsomes assessed as metabolite M3 in presence of NADPH by LC-MS/MS method; format: ADME, Canis lupus familiaris; outline: as §2
[11] = Half life in Sprague-Dawley rat at 0.25 mg/kg, iv; format: ADME, organism-based; parameters: dose 0.25 mg/kg, route intravenous; details: in vivo
Liver microsome [12] = experiment: Drug metabolism in dog liver microsomes assessed as formation of (S)-2-(8-fluoro-6-(3-methylisoxazol-5-yl)-[1,2,4]triazolo[4,3-a]pyridin-3-yl)-2-(3-methoxyquinolin-6-yl)ethanol in presence of NADPH by LC-MS/MS method; format: ADME, Canis lupus familiaris; outline: as §2
Liver microsome [13] = experiment: Drug metabolism in dog liver microsomes assessed as formation of (S)-(5-(8-fluoro-3-(1-(3-methoxyquinolin-6-yl)ethyl)-[1,2,4]triazolo[4,3-a]pyridin-6-yl)isoxazol-3-yl)methanol in presence of NADPH by LC-MS/MS method; format: ADME, Canis lupus familiaris; outline: as §2
[14] = Drug metabolism in mouse liver microsomes assessed as metabolite M3 formation in presence of NADPH by LC-MS/MS method; format: ADME; outline: as §2
[15] = Clearance in Sprague-Dawley rat at 0.25 mg/kg, iv; format: ADME, organism-based; parameters: dose 0.25 mg/kg, route intravenous; details: Sprague-Dawley, in vivo
Liver microsome [16] = experiment: Unbound clearance rat liver microsomes at 1 uM in presence of NADPH by LC-MS/MS method; format: ADME
Outline: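 Aliquots were taken at 0, 10, 20, 30 and 40 min, quenched with an equal volume of acetonitrile, centrifuged and analysed by LC/MS/MS.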

[17] = Drug metabolism in mouse liver microsomes assessed as formation of (S)-2-(8-fluoro-6-(3-methylisoxazol-5-yl)-[1,2,4]triazolo[4,3-a]pyridin-3-yl)-2-(3-methoxyquinolin-6-yl)ethanol formation in presence of NADPH by LC-MS/MS method; format: ADME; outline: as §2
Liver microsome [18] = experiment: Drug metabolism in rat liver microsomes assessed as formation of (S)-6-(1-(8-fluoro-6-(3-methylisoxazol-5-yl)-[1,2,4]triazolo[4,3-a]pyridin-3-yl)ethyl)quinolin-3-ol in presence of NADPH by LC-MS/MS method; format: ADME; outline: as §2
[19] = Drug metabolism in monkey liver microsomes assessed as formation of (S)-2-(8-fluoro-6-(3-methylisoxazol-5-yl)-[1,2,4]triazolo[4,3-a]pyridin-3-yl)-2-(3-methoxyquinolin-6-yl)ethanol in presence of NADPH by LC-MS/MS method; format: ADME, Macaca mulatta; details: rhesus monkey; outline: as §2
[20] = Drug metabolism in mouse liver microsomes assessed as formation of (S)-6-(1-(8-fluoro-6-(3-methylisoxazol-5-yl)-[1,2,4]triazolo[4,3-a]pyridin-3-yl)ethyl)quinolin-3-ol in presence of NADPH by LC-MS/MS method; format: ADME; outline: as §2
Liver microsome [21] = experiment: Drug metabolism in dog liver microsomes assessed as formation of (S)-6-(1-(8-fluoro-6-(3-methylisoxazol-5-yl)-[1,2,4]triazolo[4,3-a]pyridin-3-yl)ethyl)quinolin-3-ol in presence of NADPH by LC-MS/MS method; format: ADME, Canis lupus familiaris; outline: as §2
[22] = Volume of distribution at steady state in Sprague-Dawley rat at 0.25 mg/kg, iv; format: ADME, organism-based; parameters: dose 0.25 mg/kg, route intravenous; details: in vivo, read-out: Vdss
Outline: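 Male Sprague-Dawley rats were given a single IV dose of 0.25 mg/kg. The vehicle was DMSO, or for some compounds 20% (w/v) hydroxypropyl β-cyclodextrin in water adjusted to pH 3.5 with MSA. NC marks cases where the terminal disposition rate constant could not be characterized for lack of slope.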

Liver microsome [23] = experiment: Drug metabolism in rat liver microsomes assessed as formation of (S)-(5-(8-fluoro-3-(1-(3-methoxyquinolin-6-yl)ethyl)-[1,2,4]triazolo[4,3-a]pyridin-6-yl)isoxazol-3-yl)methanol in presence of NADPH by LC-MS/MS method; format: ADME; outline: as §2
Liver microsome [24] = experiment: Drug metabolism in human liver microsomes assessed as formation of (S)-2-(8-fluoro-6-(3-methylisoxazol-5-yl)-[1,2,4]triazolo[4,3-a]pyridin-3-yl)-2-(3-methoxyquinolin-6-yl)ethanol in presence of NADPH by LC-MS/MS method; format: ADME; outline: as §2
[25] = AUC (0 to infinity) in Sprague-Dawley rat at 0.25 mg/kg, iv; format: ADME, organism-based, Plasma; parameters: dose 0.25 mg/kg, route intravenous, time infinity; details: Sprague-Dawley, plasma

T1 sequence (P08581 whole entry): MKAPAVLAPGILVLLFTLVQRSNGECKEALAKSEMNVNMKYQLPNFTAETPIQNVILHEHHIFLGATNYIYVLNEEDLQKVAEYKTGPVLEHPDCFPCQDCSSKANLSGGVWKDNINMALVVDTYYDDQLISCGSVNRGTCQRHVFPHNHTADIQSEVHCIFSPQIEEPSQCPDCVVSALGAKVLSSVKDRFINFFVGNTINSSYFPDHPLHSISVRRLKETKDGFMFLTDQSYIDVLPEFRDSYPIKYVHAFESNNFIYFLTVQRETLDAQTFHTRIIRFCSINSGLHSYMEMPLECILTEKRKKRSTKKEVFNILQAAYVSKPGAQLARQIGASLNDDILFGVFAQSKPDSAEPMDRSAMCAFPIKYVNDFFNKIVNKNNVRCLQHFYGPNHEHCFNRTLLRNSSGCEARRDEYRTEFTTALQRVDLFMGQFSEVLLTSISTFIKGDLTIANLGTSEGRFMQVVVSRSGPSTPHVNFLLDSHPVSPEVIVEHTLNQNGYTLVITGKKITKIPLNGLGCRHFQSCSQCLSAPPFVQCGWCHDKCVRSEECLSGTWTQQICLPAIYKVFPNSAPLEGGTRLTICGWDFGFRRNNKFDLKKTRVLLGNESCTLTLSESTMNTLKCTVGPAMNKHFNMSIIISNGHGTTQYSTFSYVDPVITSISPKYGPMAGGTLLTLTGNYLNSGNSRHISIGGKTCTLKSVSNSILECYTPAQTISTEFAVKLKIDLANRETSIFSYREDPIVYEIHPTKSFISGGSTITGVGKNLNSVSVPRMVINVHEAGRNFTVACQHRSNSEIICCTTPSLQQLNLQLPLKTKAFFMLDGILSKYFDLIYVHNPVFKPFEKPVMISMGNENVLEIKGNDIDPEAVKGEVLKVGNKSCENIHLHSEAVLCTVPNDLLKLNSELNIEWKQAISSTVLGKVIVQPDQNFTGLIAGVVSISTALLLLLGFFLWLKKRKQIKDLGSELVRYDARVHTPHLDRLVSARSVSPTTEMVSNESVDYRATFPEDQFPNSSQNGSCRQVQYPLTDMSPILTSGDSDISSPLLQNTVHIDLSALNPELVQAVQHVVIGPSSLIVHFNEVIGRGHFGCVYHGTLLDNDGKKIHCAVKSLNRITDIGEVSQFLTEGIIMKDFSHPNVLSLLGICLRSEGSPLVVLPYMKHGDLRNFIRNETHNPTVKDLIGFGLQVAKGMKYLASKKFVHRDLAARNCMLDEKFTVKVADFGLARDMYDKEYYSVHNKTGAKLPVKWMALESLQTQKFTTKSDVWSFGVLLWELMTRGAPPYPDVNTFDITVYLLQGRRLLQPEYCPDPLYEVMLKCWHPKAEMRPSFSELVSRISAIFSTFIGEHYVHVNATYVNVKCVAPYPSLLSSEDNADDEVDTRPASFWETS
Sequence of Cytochrome P450 2D6 (P10635 whole entry): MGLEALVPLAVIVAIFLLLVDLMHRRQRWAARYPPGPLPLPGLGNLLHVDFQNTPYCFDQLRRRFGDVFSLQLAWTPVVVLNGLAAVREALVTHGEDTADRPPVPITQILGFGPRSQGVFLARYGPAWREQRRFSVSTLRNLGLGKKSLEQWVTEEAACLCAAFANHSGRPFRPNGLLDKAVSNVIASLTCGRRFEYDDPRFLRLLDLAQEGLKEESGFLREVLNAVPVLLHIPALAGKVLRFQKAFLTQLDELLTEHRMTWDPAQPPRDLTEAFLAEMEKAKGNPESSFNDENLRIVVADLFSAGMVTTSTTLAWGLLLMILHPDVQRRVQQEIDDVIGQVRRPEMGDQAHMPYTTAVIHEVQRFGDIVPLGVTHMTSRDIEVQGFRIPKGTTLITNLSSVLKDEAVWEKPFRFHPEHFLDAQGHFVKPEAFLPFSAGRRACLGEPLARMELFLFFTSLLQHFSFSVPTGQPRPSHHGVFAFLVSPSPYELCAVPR
Sequence of Cytochrome P450 3A4 (P08684 whole entry): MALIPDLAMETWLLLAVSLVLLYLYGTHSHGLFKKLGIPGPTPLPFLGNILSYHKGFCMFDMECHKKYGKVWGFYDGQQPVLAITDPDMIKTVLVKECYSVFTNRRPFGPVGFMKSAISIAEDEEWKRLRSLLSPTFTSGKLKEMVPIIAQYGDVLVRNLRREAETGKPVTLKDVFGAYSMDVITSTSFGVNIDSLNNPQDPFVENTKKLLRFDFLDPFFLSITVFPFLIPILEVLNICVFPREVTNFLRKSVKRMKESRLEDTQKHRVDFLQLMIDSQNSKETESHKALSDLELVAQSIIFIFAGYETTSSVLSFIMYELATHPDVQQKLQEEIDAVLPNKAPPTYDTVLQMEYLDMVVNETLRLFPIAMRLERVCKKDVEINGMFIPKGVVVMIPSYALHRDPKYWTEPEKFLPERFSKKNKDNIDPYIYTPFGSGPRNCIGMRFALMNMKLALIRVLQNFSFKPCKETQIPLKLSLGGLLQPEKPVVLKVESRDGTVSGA

With `COc1cnc2ccc(C(F)(F)c3nnc4c(F)cc(-c5cnn(C)c5)cn34)cc2c1` the “inhibition (INH)” value (Cytochrome P450 3A4) was “Not Active”, the IC50 [1] was 13 nM and the AUC(0-inf) [2] was > 386 µM·h. The Stability (Liver microsome [3]) was “Stable”, the IC50 [4] was 12 nM and the “inhibition (INH)” value (Cytochrome P450 2D6) was “Not Active”. For the same molecule, the Stability (Liver microsome [5]) was “Stable”.
In the case of `COc1cnc2ccc([C@H](C)c3nnc4c(F)cc(-c5cc(C)no5)cn34)cc2c1`, the Drug metabolism (Liver microsome [6]) is reported as “metabolite_detected”, the Drug metabolism (Liver microsome [7]) is reported as “metabolite_notdetected” and the bioavailability [8] is reported as 42%. For the same molecule, the Drug metabolism [9] was “metabolite_detected”, the Drug metabolism (Liver microsome [10]) was “metabolite_detected” and the half-life [11] was 2.5 h. The Drug metabolism (Liver microsome [12]) was “metabolite_notdetected”, the Drug metabolism (Liver microsome [13]) was “metabolite_detected” and the Drug metabolism [14] was “metabolite_detected”. The clearance [15] was 1.5 mL/min/kg, the IC50 [1] was 6 nM and the CL free (Liver microsome [16]) was 233 mL/min/kg. For the same molecule, the Drug metabolism [17] was “metabolite_notdetected”, the Drug metabolism (Liver microsome [18]) was “metabolite_detected” and the Drug metabolism [19] was “metabolite_detected”. The Drug metabolism [20] was “metabolite_detected”, the IC50 [4] was 2 nM and the Drug metabolism (Liver microsome [21]) was “metabolite_detected”. For the same molecule, the Vd [22] was 0.18 L/kg, the Drug metabolism (Liver microsome [23]) was “metabolite_detected” and the Drug metabolism (Liver microsome [24]) was “metabolite_detected”. For the same molecule, the AUC(0-inf) [25] was 9 µM·h.
